The results in this text go back to ChEMBL document CHEMBL1141780, “Diterpenoid, steroid, and triterpenoid agonists of liver X receptors from diversified terrestrial plants and marine sources” (J Nat Prod, 2005).

The source made the active and inactive calls. The rule behind the calls is not given here. Some results are limits rather than exact numbers.

Experiment [1] has as its target T1, Oxysterols receptor LXR-alpha (Homo sapiens, UniProt Q13133).
T1 sequence (Q13133 whole entry): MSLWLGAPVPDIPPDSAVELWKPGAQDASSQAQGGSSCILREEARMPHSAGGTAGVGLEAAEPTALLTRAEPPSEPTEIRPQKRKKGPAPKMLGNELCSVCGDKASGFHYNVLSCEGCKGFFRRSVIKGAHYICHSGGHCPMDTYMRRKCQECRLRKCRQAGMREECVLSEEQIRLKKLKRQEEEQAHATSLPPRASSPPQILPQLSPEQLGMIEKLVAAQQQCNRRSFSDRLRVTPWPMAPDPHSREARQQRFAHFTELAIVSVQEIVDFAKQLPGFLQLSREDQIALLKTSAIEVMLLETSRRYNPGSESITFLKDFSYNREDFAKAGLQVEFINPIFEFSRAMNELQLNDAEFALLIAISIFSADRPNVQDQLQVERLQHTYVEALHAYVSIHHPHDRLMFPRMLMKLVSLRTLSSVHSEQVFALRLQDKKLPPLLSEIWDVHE
In words: Agonist activity at human recombinant LXRalpha expressed in Escherichia coli BL21 cells assessed as association of recombinant SRC1 to LXRalpha ligand binding domain by HTRF assay. In general terms: TR-FRET usually uses a lanthanide donor and a delayed reading to cut background.

Experiment [2] addresses T2, Oxysterols receptor LXR-beta (Homo sapiens) (UniProt P55055).
T2 sequence (whole entry): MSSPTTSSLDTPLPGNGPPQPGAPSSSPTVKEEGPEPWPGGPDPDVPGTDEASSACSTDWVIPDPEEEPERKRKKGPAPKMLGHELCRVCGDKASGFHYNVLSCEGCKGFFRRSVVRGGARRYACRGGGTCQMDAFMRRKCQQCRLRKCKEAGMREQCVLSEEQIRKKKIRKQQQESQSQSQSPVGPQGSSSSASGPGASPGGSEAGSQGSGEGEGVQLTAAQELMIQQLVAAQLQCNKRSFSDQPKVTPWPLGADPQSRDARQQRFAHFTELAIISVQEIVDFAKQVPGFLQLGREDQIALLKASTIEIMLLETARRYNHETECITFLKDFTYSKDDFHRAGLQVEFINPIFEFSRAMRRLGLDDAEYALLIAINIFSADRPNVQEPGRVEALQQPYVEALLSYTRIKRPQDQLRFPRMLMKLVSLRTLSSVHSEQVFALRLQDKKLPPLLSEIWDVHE
Kind of experiment: Agonist activity at human recombinant LXRbeta expressed in Escherichia coli BL21 cells assessed as association of recombinant SRC1 to LXRbeta ligand binding domain at 10 uM by HTRF assay.

For experiment [3], the target named is T2, Oxysterols receptor LXR-beta (Homo sapiens). The conditions noted are these: BL21.
The target of experiment [4] is T3, Oxysterols receptor LXR-beta (Homo sapiens, UniProt P55055).
T3 sequence (P55055 whole entry): T2 sequence (whole entry)
Kind of experiment: Agonist activity at human recombinant LXRbeta expressed in Escherichia coli BL21 cells assessed as association of recombinant SRC1 to LXRbeta ligand binding domain by HTRF assay.

Experiment [5] addresses T4, Oxysterols receptor LXR-alpha (Homo sapiens) (UniProt Q13133).
T4 sequence (whole entry): T1 sequence (Q13133 whole entry)
Kind of experiment: Activity of human recombinant LXRalpha ligand binding domain-mediated transcriptional activity in human HEK293 cells with Gal4 reporter plasmid at 2.2 uM by luciferase reporter assay. It counts as cell-based. A digest of the protocol:
(§1)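 Cell-based transactivation in HEK-293 cells with chimeric constructs: yeast Gal4 DNA-binding domain fused to the hinge region and LBD of LXRα or LXRβ. Agonist activity is read as fold induction over DMSO control.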
Background: Reporter assays use an easily measured gene product as a stand-in for the process of interest.

The target in experiment [6] is T2, Oxysterols receptor LXR-beta (Homo sapiens). Kind of experiment: Activity of human recombinant LXRbeta ligand binding domain-mediated transcriptional activity in human HEK293 cells with Gal4 reporter plasmid at 30 uM by luciferase reporter assay. Format: cell-based. In a few lines: as §1
The target in experiment [7] is Liver X receptor (LXR alpha AND LXR beta) (Homo sapiens) (UniProt Q13133+P55055). Kind of experiment: Selectivity of human recombinant LXRalpha over human recombinant LXRbeta. It counts as protein assay.
Experiment [8] concerns the target T4, Oxysterols receptor LXR-alpha (Homo sapiens). In words: Activity of human recombinant LXRalpha ligand binding domain-mediated transcriptional activity in human HEK293 cells with Gal4 reporter plasmid at 30 uM by luciferase reporter assay. Format: cell-based. In a few lines:
as §1

The target is the same in experiment [9]. In words: Activity of human recombinant LXRalpha ligand binding domain-mediated transcriptional activity in human HEK293 cells with Gal4 reporter plasmid at 100 uM by luciferase reporter assay. It counts as cell-based. A digest of the protocol:
as §1

The target in experiment [10] is T2, Oxysterols receptor LXR-beta (Homo sapiens). Kind of experiment: Activity of human recombinant LXRbeta ligand binding domain-mediated transcriptional activity in human HEK293 cells with Gal4 reporter plasmid at 100 uM by luciferase reporter assay. It counts as cell-based. A digest of the protocol: as §1
Experiment [11] addresses T4, Oxysterols receptor LXR-alpha (Homo sapiens). In words: Activity of human recombinant LXRalpha ligand binding domain-mediated transcriptional activity in human HEK293 cells with Gal4 reporter plasmid by luciferase reporter assay. It counts as cell-based. A digest of the protocol: as §1
The target of experiment [12] is T2, Oxysterols receptor LXR-beta (Homo sapiens). Kind of experiment: Activity of human recombinant LXRbeta ligand binding domain-mediated transcriptional activity in human HEK293 cells with Gal4 reporter plasmid by luciferase reporter assay. Format: cell-based. A digest of the protocol: as §1
Experiment [13] deals with T4, Oxysterols receptor LXR-alpha (Homo sapiens). In words: Displacement of [3H2]F3-methyl AA from human recombinant LXRalpha expressed in Escherichia coli BL21 cells at 100 uM.
Experiment [14] concerns the target T2, Oxysterols receptor LXR-beta (Homo sapiens). Kind of experiment: Displacement of [3H2]F3-methyl AA from human recombinant LXRbeta expressed in Escherichia coli BL21 cells at 100 uM.

Broadly, the EC50 is the concentration needed to bring the measured effect to its halfway point. By LC50 is commonly meant the concentration lethal to half of the exposed cells or organisms. Turning to `CC(C)[C@H](C)[C@@]1(C)C[C@@H]1[C@@H](C)[C@H]1CC[C@H]2[C@@H]3C[C@@H](O)[C@@]4(O)C[C@@H](O)CC[C@]4(C)[C@@]3(O)[C@H](O)C[C@]12C`, in [1], the 50% effective concentration (EC50) stood at 50 nM. In addition, the result in experiment [2] was inactive. In addition, in experiment [3], the LC50 is 200 nM.
With `C[C@]1(C(=O)O)CCC[C@]2(C)c3cc(O)ccc3CC[C@@H]12` [PODOCARIC ACID], the EC50 in experiment [1] and in experiment [4] was above 50000 nM in each case. This compound also gave an LC50 in experiment [3] above 50000 nM.
As to `C=C[C@@]1(C)CC=C2[C@@H](CC[C@@H]3[C@](C)(C(=O)NCC45CC6CC(CC(C6)C4)C5)CCC[C@@]23C)C1`, the EC50 in experiment [1] and in experiment [4] was above 50000 nM throughout. The LC50 in experiment [3] was above 50000 nM.
As for `CC(C)CCC[C@@H](C)[C@H]1CC[C@H]2C3=CC(=O)[C@H]4C[C@@H](O)CC[C@]4(C)[C@@]3(O)CC[C@]12C` [VIPERIDONE], in experiment [1], the EC50 is above 15000 nM.
Turning to `C=C(CC[C@@H](C)[C@H]1CC[C@H]2[C@@H]3[C@@H](O)[C@@H](O)[C@@]4(O)C[C@@H](O)CC[C@]4(C)[C@H]3CC[C@]12C)C(C)C`, the concentration giving a half-maximal response (EC50) in experiment [1] stood at 170 nM. The outcome in experiment [2] was inactive.
Regarding `C=C(C)[C@@H]1CC[C@]2(C(=O)O)CC[C@]3(C)[C@H](CC[C@@H]4[C@@]5(C)CC[C@H](O)C(C)(C)[C@@H]5CC[C@]43C)[C@@H]12` [BETULINIC ACID], the EC50 in [1] and in experiment [4] was above 50000 nM throughout. In addition, the LC50 in [3] is above 25000 nM.
Take `CC(C)=CCC[C@@H](C)[C@H]1C[C@H](O)[C@@]2(C)C3=CC[C@H]4C(C)(C)[C@@H](O)CC[C@]4(C)C3=CC[C@]12C`: the EC50 in experiment [1] was 30 nM; in [4] it was above 50000 nM. Besides, the fold change (FC) in experiment [5] was found to be 8. Moreover, in [3], the LC50 is above 15000 nM.
On to `CC(C)[C@H](C)[C@@]1(C)C[C@@H]1[C@@H](C)[C@H]1CC[C@H]2[C@@H]3CC=C4C[C@@H](O)CC[C@]4(C)[C@@]3(O)[C@H](O)C[C@]12C`, for which the EC50 in experiment [1] stood at 450 nM. The result in experiment [6] was inactive. Further, the results for the fold change (FC) in experiment [7] and in experiment [8] were 40 and 10.1, respectively. The compound further yielded a 50% lethal concentration (LC50) in experiment [3] of 50000 nM.
Regarding `C=C[C@@]1(C)CC=C2[C@@H](CC[C@@H]3[C@](C)(C(=O)O)CCC[C@@]23C)C1`, the figures for the EC50 in [1] and in [4] were 180 nM and above 50000 nM, respectively. For the same compound, the fold change (FC) is 15.9 in [9] and 5.6 in experiment [10]. The compound also had an LC50 in experiment [3] of 1490 nM.
For `C/C(=C\CC[C@@H](C)[C@H]1CC[C@@]2(C)[C@@H]3CC=C4[C@@H](CC[C@@H](O)C4(C)C)[C@]3(C)CC[C@]12C)C(=O)O` [ROSACEA ACID B], the EC50 in [1] and in experiment [4] was above 50000 nM each time. Also, the median lethal concentration (LC50) in [3] came out at 390 nM.
In the case of `CC(=O)Oc1ccc2c(c1)[C@@]1(C)CCC[C@](C)(C(=O)OC(=O)[C@@]3(C)CCC[C@]4(C)c5cc(OC(C)=O)ccc5CC[C@@H]34)[C@@H]1CC2` [ACETYL PODOCARPIC ACID ANHYDRIDE], the EC50 in experiment [1] was 1 nM; in experiment [4], below 3 nM. Moreover, the fold change (FC) amounted to 50 in experiment [11] and 85 in [12]. In [3], this compound returned an LC50 of 1 nM.
Turning to `C=C[C@@]1(C)CC=C2[C@@H](CC[C@@H]3[C@](C)(CO)CCC[C@@]23C)C1`, the figures for the EC50 in [1] and in experiment [4] were 390 nM and above 50000 nM, respectively. Moreover, the LC50 in experiment [3] worked out at 730 nM.
Consider `CC(C)CC[C@@H](O)[C@@H](C)[C@H]1CC[C@H]2[C@@H]3CC=C4C[C@@H](O)CC[C@]4(C)[C@H]3CC[C@]12C` [22(R)-HYDROXYCHOLESTEROL], for which the figures for the Activity in experiment [13] and in [14] were 70% and 60%, respectively. In addition, the EC50 in experiment [1] and in [4] was above 15000 nM each time. Moreover, the fold change (FC) in experiment [11] turned out to be 4; in experiment [12] it was 8.
In the case of `CCCc1c(OCCCSc2ccc(CC(=O)O)cc2Cl)ccc2c(C(F)(F)F)noc12`, the fold change (FC) in experiment [11] came to 20; in experiment [12], 35. For the same compound, in [3], the LC50 is 25 nM.
